Experiments:
[1] = target: T1, Human immunodeficiency virus type 1 integrase (Human immunodeficiency virus 1, UniProt Q7ZJM1); assay: Inhibition of HIV1 integrase strand transfer activity using labelled oligonucleotide substrate by ELISA
[2] = target: T1, Human immunodeficiency virus type 1 integrase; assay: Inhibition of HIV1 integrase using labelled oligonucleotide substrate in presence of bovine serum albumin by ELISA
[3] = target: T1, Human immunodeficiency virus type 1 integrase; assay: Inhibition of HIV1 integrase using labelled U5A/U5B double stranded DNA substrate
[4] = Cytotoxicity against human MT4 cells by MTT method; format: cell-based
Summary of the method: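 Uninfected MT-4 lymphocytes run in parallel with the antiviral assay, with 5-fold serial compound dilutions. Viability read by MTT reduction to formazan, measured spectrophotometrically. CC50 = concentration reducing MT-4 viability by 50%.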

[5] = Selectivity index, ratio of CC50 for human MT4 cells to EC50 for HIV1 3B; format: functional
Summary of the method: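 Ratio CC50/EC50 from parallel MT-4/MTT assays. CC50 comes from uninfected MT-4 cells and EC50 from MT-4 cells infected with 100–300 CCID50 of HIV-1 IIIB. Both assays used 5-fold serial dilutions.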

[6] = system: Human immunodeficiency virus 1; assay: Antiviral activity against HIV1 3B infected in human MT4 cells assessed as reduction of virus-induced cytopathogenicity by MTT assay; format: functional, organism-based; conditions: Human immunodeficiency virus 1, 3B
Summary of the method: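 MT-4 lymphocytes infected with 100–300 CCID50 of HIV-1 IIIB stock (CCID50 titrated on MT-4 cells), in the presence of 5-fold serial compound dilutions. Protection against virus-induced cytopathic effect read by MTT reduction to formazan, measured spectrophotometrically. EC50 = concentration giving 50% protection against CPE.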

[7] = target: T1, Human immunodeficiency virus type 1 integrase; assay: Inhibition of HIV1 integrase 3'-processing activity using labelled oligonucleotide substrate by ELISA
[8] = target: T1, Human immunodeficiency virus type 1 integrase; assay: Inhibition of HIV1 integrase using labelled oligonucleotide substrate by ELISA
Albumin = Albumin (Bos taurus, UniProt P02769); assay: Binding affinity to BSA by fluorescence quenching assay; format: ADME; conditions: cattle, isolated protein
Summary of the method: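 BSA tryptophan fluorescence quenching at pH 7.4 on binding of the compound. Data fitted as Stern–Volmer plots, and the slope of the linear fit was taken as the quenching constant.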

[9] = target: Human immunodeficiency virus type 1 reverse transcriptase (Human immunodeficiency virus 1, UniProt Q72547); assay: Inhibition of HIV1 reverse transcriptase

T1 sequence (Q7ZJM1 whole entry): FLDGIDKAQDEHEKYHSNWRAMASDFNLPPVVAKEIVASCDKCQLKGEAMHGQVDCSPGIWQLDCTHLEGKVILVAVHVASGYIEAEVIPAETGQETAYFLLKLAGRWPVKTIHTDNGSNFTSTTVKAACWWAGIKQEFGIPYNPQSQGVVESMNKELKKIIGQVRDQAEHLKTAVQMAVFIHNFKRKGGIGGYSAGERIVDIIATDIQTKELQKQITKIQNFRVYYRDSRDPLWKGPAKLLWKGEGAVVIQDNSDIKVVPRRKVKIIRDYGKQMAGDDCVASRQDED
Chain of Albumin (P02769 whole entry): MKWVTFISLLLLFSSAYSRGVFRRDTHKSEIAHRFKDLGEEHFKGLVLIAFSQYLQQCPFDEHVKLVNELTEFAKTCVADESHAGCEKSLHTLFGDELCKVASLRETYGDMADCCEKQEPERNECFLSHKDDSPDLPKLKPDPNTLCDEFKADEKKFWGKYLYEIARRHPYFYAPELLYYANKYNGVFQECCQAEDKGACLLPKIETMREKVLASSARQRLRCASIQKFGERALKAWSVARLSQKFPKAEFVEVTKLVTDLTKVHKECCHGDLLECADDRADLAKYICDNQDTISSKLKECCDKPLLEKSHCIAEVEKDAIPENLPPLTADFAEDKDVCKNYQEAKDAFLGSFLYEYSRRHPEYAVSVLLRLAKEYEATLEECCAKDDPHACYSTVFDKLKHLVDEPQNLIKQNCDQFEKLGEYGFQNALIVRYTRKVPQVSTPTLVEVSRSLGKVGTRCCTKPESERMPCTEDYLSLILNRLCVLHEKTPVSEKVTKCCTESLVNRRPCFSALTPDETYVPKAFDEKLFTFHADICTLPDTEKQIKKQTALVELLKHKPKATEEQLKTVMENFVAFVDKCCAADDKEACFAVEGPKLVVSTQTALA

IC50 [2] [µM] | IC50 [9] [µM] | SMILES | IC50 [1] [nM] | IC50 [3] [nM] | CC50 [4] [µM] | Ratio CC50/EC50 [5] | EC50 [6] [µM] | IC50 [7] [µM] | IC50 [8] [nM] | K (Albumin)
63.5 | 100 | O=C(/C=C/c1ccc(O)c(O)c1)O[C@H](Cc1ccc(O)c(O)c1)C(=O)O [ROSMARINIC ACID] | – | – | 55 | – | > 55 | – | – | –
– | – | O=C(NCc1ccc(F)cc1)c1nc(N2CCCCS2(=O)=O)c2cccnc2c1O | – | – | 2.2 | 457 | – | – | – | –
54.7 | – | O=C(/C=C/c1ccc(O)c(O)c1)O[C@H](Cc1cc(O)c(O)cc1[N+](=O)[O-])C(=O)O | 3700 | 26 | 160 | 4 | 39 | > 247 | 1400 | 17460 10^3/M

SMILES | IC50 [2] [µM] | IC50 [9] [µM] | IC50 [1] [nM] | IC50 [3] [nM] | CC50 [4] [µM] | Ratio CC50/EC50 [5] | EC50 [6] [µM] | IC50 [7] [µM] | IC50 [8] [nM] | K (Albumin)
O=C(/C=C/c1cc(O)c(O)cc1[N+](=O)[O-])O[C@H](Cc1cc(O)c(O)cc1[N+](=O)[O-])C(=O)O | 20.8 | – | 70 | 30 | 45.5 | 3.8 | 12 | 52.2 | 150 | 3300 10^3/M

Source: ChEMBL document CHEMBL1144714, “Reaction of rosmarinic acid with nitrite ions in acidic conditions: discovery of nitro- and dinitrorosmarinic acids as new anti-HIV-1 agents” (J Med Chem, 2008)
